Results reported in ChEMBL document CHEMBL3112444, “Synthesis and anticancer activity of focused compound libraries from the natural product lead, oroidin” (2014).

Legend:
[1] = test system: DU-145; experiment: Cytotoxicity against human DU145 cells assessed as growth inhibition after 72 hrs by MTT assay; format: functional; details: DU-145, 72 h
Method in brief: (§1)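 Cells in logarithmic growth kept in DMEM with 10% FBS, 10 mM sodium bicarbonate, penicillin 100 IU/mL, glutamine 4 mM, at 37 °C under 5% CO2. Plated in duplicate at 2500–4000 cells/well. Compound (30 mM DMSO stock) added 24 h after plating. MTT read at 540 nm after 72 h exposure.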

[2] = Cytotoxicity against human BE(2)-C cells assessed as growth inhibition after 72 hrs by MTT assay; format: functional; method in brief: as §1
[3] = Cytotoxicity against human U87 cells assessed as growth inhibition after 72 hrs by MTT assay; format: functional, U-87MG ATCC; details: U-87 MG; method in brief: as §1
[4] = Cytotoxicity against human SJ-G2 cells assessed as growth inhibition after 72 hrs by MTT assay; format: functional; details: SJ-G2, 72 h; method in brief: as §1
[5] = test system: HT-29; experiment: Cytotoxicity against human HT-29 cells assessed as growth inhibition at 25 uM after 72 hrs by MTT assay relative to control; format: functional; details: HT-29, 72 h, read-out: GI; method in brief: as §1
[6] = test system: A2780; experiment: Cytotoxicity against human A2780 cells assessed as growth inhibition at 25 uM after 72 hrs by MTT assay relative to control; format: functional; details: A2780, 72 h, read-out: GI; method in brief: as §1
[7] = Cytotoxicity against human U87 cells assessed as growth inhibition at 25 uM after 72 hrs by MTT assay relative to control; format: functional, U-87MG ATCC; details: U-87 MG, read-out: GI; method in brief: as §1
[8] = test system: DU-145; experiment: Cytotoxicity against human DU145 cells assessed as growth inhibition at 25 uM after 72 hrs by MTT assay relative to control; format: functional; details: DU-145, 72 h, read-out: GI; method in brief: as §1
[9] = test system: A-431; experiment: Cytotoxicity against human A431 cells assessed as growth inhibition after 72 hrs by MTT assay; format: functional; details: A-431, 72 h; method in brief: as §1
[10] = Cytotoxicity against human H460 cells assessed as growth inhibition at 25 uM after 72 hrs by MTT assay relative to control; format: functional; details: NCI-H460, 72 h, read-out: GI; method in brief: as §1
[11] = test system: A2780; experiment: Cytotoxicity against human A2780 cells assessed as growth inhibition after 72 hrs by MTT assay; format: functional; details: A2780, 72 h; method in brief: as §1
[12] = test system: HT-29; experiment: Cytotoxicity against human HT-29 cells assessed as growth inhibition after 72 hrs by MTT assay; format: functional; details: HT-29, 72 h; method in brief: as §1
[13] = Cytotoxicity against human H460 cells assessed as growth inhibition after 72 hrs by MTT assay; format: functional; details: NCI-H460, 72 h; method in brief: as §1
[14] = Cytotoxicity against human BE(2)-C cells assessed as growth inhibition at 25 uM after 72 hrs by MTT assay relative to control; format: functional; details: read-out: GI; method in brief: as §1
[15] = test system: A-431; experiment: Cytotoxicity against human A431 cells assessed as growth inhibition at 25 uM after 72 hrs by MTT assay relative to control; format: functional; details: A-431, 72 h, read-out: GI; method in brief: as §1
[16] = Cytotoxicity against mouse SMA cells assessed as growth inhibition after 72 hrs by MTT assay; format: functional; method in brief: as §1
[17] = test system: MCF7; experiment: Cytotoxicity against human MCF7 cells assessed as growth inhibition at 25 uM after 72 hrs by MTT assay relative to control; format: functional; details: MCF7, 72 h, read-out: GI; method in brief: as §1
[18] = test system: SW480; experiment: Cytotoxicity against human SW480 cells assessed as growth inhibition at 25 uM after 72 hrs by MTT assay relative to control; format: functional; details: SW480, 72 h, read-out: GI; method in brief: as §1
[19] = Cytotoxicity against human MIA cells assessed as growth inhibition after 72 hrs by MTT assay; format: functional; method in brief: as §1
[20] = Cytotoxicity against mouse SMA cells assessed as growth inhibition at 25 uM after 72 hrs by MTT assay relative to control; format: functional; details: read-out: GI; method in brief: as §1
[21] = Cytotoxicity against human SJ-G2 cells assessed as growth inhibition at 25 uM after 72 hrs by MTT assay relative to control; format: functional; details: SJ-G2, 72 h, read-out: GI; method in brief: as §1
[22] = Cytotoxicity against human MIA cells assessed as growth inhibition at 25 uM after 72 hrs by MTT assay relative to control; format: functional; details: read-out: GI; method in brief: as §1
[23] = test system: SW480; experiment: Cytotoxicity against human SW480 cells assessed as growth inhibition after 72 hrs by MTT assay; format: functional; details: SW480, 72 h; method in brief: as §1
[24] = test system: MCF7; experiment: Cytotoxicity against human MCF7 cells assessed as growth inhibition after 72 hrs by MTT assay; format: functional; details: MCF7, 72 h; method in brief: as §1

SMILES	GI50 [1] [µM]	GI50 [2] [µM]	GI50 [3] [µM]	GI50 [4] [µM]	inhibition of growth at 25 µM [5] [%]	inhibition of growth at 25 µM [6] [%]	inhibition of growth at 25 µM [7] [%]	inhibition of growth at 25 µM [8] [%]	GI50 [9] [µM]	inhibition of growth at 25 µM [10] [%]	GI50 [11] [µM]	GI50 [12] [µM]	GI50 [13] [µM]	inhibition of growth at 25 µM [14] [%]	inhibition of growth at 25 µM [15] [%]	inhibition of growth at 25 µM [17] [%]	inhibition of growth at 25 µM [18] [%]	inhibition of growth at 25 µM [20] [%]	inhibition of growth at 25 µM [21] [%]	inhibition of growth at 25 µM [22] [%]	further results
O=C(NCC(c1ccccc1)c1ccccc1)c1cc(Br)c(Br)[nH]1	21	16	36	27	82	94	48	56	19	67	13	16	18	> 100	56	> 100	33	80	56	69	GI50 [16]: 11 µM; GI50 [19]: 18 µM; GI50 [23]: 34 µM; GI50 [24]: 10 µM
O=C(NCc1ccc(Cl)c(Cl)c1)c1cc(Br)c(Br)[nH]1	20	24	27	18	77	90	55	66	20	66	15	17	19	44	57	> 100	22	84	70	77	GI50 [16]: 17 µM; GI50 [19]: 17 µM; GI50 [23]: 33 µM; GI50 [24]: 12 µM
O=C(NCc1ccc(Cl)cc1)c1cc(Br)c(Br)[nH]1	27	32	34	28	95	86	30	40	24	57	13	13	28	24	37	> 100	11	79	42	63	GI50 [16]: 16 µM; GI50 [19]: 22 µM; GI50 [23]: 36 µM; GI50 [24]: 14 µM
O=C(NCc1ccc(-c2ccccc2)cc1)c1ccc[nH]1	6.5	11	11	> 50	78	58	77	87	5.8	59	11	4.3	> 50	72	81	79	93	53	33	74	GI50 [16]: 21 µM; GI50 [19]: 6.5 µM; GI50 [23]: 4.3 µM; GI50 [24]: 5.7 µM
O=C(NCc1ccccc1)c1cc(Br)c(Br)[nH]1	33	4.8	> 50	11	> 100	84	31	52	22	43	14	4.6	35	> 100	56	> 100	33	61	95	33	GI50 [16]: 25 µM; GI50 [19]: > 50 µM; GI50 [23]: > 50 µM; GI50 [24]: 11 µM
O=C(NCc1ccc(-c2ccccc2)cc1)c1cc(Br)c(Br)[nH]1	2.6	4.2	> 50	> 50	78	66	58	64	3.7	61	6.4	3.4	21	57	90	70	97	59	17	82	GI50 [16]: 17 µM; GI50 [19]: 3.4 µM; GI50 [23]: 2.4 µM; GI50 [24]: 3.1 µM
Nc1ncc(/C=C/CNC(=O)c2cc(Br)c(Br)[nH]2)[nH]1 [OROIDIN]	> 50	> 50	> 50	> 50	31	51	3	23	> 50	7	24	> 50	> 50	6	6	27	8	15	< 0	21	GI50 [16]: > 50 µM; GI50 [19]: > 50 µM; GI50 [23]: > 50 µM; GI50 [24]: 42 µM
O=C(NCCCn1cccn1)c1cc(Br)c(Br)[nH]1	–	–	–	–	4	15	< 0	5	–	14	–	–	–	6	3	12	< 0	6	< 0	3	–
O=C(NCc1ccc(Cl)c(Cl)c1)c1ccc[nH]1	–	–	–	–	14	15	4	< 0	–	14	–	–	–	< 0	6	7	< 0	17	11	< 0	–
CCc1ccc(CCNC(=O)c2ccc[nH]2)cc1	–	–	–	–	22	< 0	0	1	–	3	–	–	–	< 0	0	19	< 0	8	< 0	12	–
CCc1ccc(CCNC(=O)c2cc(Br)c(Br)[nH]2)cc1	–	–	–	–	81	67	6	7	–	23	–	–	–	20	22	88	5	79	22	31	–
